Source: ChEMBL document CHEMBL4765345, “Design, synthesis, and biological evaluation of dual targeting inhibitors of histone deacetylase 6/8 and bromodomain BRPF1” (Eur J Med Chem, 2020)

Assays:
[1] = target: T1, Protein deacetylase HDAC6 (Homo sapiens) (UniProt Q9UBN7); assay: Inhibition of recombinant human HDAC6 at 10 uM using Z-(Ac)Lys-AMC as substrate after 90 mins by fluorescence based micro plate assay
T1 sequence (whole entry): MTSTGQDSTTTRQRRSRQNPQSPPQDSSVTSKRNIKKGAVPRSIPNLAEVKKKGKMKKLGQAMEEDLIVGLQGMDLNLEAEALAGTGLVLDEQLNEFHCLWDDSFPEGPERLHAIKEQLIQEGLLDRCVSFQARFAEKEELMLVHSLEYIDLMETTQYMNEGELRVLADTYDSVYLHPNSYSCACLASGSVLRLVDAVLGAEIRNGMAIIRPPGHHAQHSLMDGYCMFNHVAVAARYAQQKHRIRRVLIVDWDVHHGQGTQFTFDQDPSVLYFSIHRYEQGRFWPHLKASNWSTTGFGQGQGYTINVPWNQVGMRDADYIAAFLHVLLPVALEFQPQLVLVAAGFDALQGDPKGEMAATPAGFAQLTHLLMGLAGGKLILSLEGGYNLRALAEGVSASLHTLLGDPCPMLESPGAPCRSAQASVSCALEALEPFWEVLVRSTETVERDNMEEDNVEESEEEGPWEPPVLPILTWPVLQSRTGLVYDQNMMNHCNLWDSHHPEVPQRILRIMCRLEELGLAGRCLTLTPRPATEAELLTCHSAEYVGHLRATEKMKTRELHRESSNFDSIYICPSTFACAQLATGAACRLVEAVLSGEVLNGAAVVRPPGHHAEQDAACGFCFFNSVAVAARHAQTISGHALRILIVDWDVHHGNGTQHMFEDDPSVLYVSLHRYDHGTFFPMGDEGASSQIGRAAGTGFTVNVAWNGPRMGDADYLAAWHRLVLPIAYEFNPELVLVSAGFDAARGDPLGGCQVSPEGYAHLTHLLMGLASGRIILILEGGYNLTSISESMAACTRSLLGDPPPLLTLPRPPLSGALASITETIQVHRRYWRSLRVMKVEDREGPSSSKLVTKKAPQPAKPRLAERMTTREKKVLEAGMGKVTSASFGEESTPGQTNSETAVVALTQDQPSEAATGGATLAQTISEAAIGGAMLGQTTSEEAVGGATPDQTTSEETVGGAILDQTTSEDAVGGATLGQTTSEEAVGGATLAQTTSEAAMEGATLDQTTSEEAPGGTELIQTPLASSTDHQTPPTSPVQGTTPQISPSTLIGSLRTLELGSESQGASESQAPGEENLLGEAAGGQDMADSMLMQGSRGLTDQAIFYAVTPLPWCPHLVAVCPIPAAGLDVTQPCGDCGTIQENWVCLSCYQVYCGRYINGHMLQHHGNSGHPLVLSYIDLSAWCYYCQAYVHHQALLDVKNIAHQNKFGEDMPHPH
In short: (§1)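 Recombinant human HDAC1 or HDAC6 incubated 90 min at 37 °C with 10.5 μM ZMAL (Z-(Ac)Lys-AMC) and increasing inhibitor concentrations, using a homogeneous fluorescence assay. Fluorescence read at Ex 390/Em 460 nm.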

[2] = system: HL-60; assay: Antiproliferative activity against human HL60 assessed as reduction in cell growth at 4 uM by CellTiter-non radioactive cell proliferation assay; type: functional
In short: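 HL60 cells plated at 5000 per well and given inhibitor or DMSO vehicle immediately. Compounds diluted from 200x DMSO stocks; three replicates per concentration. Growth read by CellTiter 96 Aqueous (MTS) assay. GI50 is the concentration cutting metabolically active cells by 50% versus DMSO control, taken from absorbance against log concentration.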

[3] = target: T1, Protein deacetylase HDAC6 (Homo sapiens); assay: Inhibition of recombinant human HDAC6 at 1 uM using Z-(Ac)Lys-AMC as substrate after 90 mins by fluorescence based micro plate assay; in short: as §1
[4] = target: Histone deacetylase 1 (Homo sapiens, UniProt Q13547); assay: Inhibition of recombinant human HDAC1 at 1 uM using Z-(Ac)Lys-AMC as substrate after 90 mins by fluorescence based micro plate assay; in short: as §1
Sequence of Histone deacetylase 1 (Q13547 whole entry): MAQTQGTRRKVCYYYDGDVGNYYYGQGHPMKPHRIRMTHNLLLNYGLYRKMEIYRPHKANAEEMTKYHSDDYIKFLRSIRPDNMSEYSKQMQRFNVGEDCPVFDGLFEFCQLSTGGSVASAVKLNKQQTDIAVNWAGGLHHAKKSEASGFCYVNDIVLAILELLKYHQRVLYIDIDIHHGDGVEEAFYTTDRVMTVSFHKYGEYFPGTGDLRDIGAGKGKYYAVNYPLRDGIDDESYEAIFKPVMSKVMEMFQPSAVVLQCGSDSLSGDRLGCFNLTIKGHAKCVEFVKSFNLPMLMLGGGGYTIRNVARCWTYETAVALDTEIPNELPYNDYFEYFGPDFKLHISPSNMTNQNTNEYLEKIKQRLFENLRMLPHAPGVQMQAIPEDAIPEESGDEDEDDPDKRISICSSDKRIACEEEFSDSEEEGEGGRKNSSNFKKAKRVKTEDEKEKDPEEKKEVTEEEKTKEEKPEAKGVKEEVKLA

[5] = system: THP-1; assay: Antiproliferative activity against human THP-1 assessed as reduction in cell growth at 100 uM by CellTiter-non radioactive cell proliferation assay; type: functional
[6] = system: THP-1; assay: Antiproliferative activity against human THP-1 assessed as reduction in cell growth at 20 uM by CellTiter-non radioactive cell proliferation assay; type: functional
[7] = target: T2, Histone deacetylase 8 (Homo sapiens, UniProt Q9BY41); assay: Inhibition of human recombinant HDAC8 using H2N-Arg-His-Lys(Ac)-Lys(Ac)-AMC as substrate after 90 mins by fluorescence based micro plate assay
T2 sequence (Q9BY41 whole entry): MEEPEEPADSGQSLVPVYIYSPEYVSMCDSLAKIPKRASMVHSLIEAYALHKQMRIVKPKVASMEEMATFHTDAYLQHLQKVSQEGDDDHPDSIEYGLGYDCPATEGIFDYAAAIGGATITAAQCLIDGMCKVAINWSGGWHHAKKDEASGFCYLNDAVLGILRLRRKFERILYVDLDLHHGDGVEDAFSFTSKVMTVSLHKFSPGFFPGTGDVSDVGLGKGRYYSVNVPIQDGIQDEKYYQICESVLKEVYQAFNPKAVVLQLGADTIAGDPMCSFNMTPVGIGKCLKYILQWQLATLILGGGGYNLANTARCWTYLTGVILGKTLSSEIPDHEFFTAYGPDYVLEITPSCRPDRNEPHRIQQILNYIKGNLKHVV

inhibition [1]: 64%
inhibition [3]: 21%
inhibition [4]: 6%
IC50 [7]: 443 nM
SMILES: COc1ccc(C(=O)NO)cc1S(=O)(=O)Nc1ccc2c(c1)cc(C)c(=O)n2C
inhibition at 4 µM [2]: 25%
inhibition at 100 µM [5]: 43%
inhibition at 20 µM [6]: 32%
